From PubChem BioAssay
Dynein cargo inh: blocks dynein driven cargo transport along microtubules; 3617.4 mouse cells, GR-EGFP nuclear translocation imaging; test concentration mostly 20 µM; stimulated with dexamethasone, 1 µM; hits give low values; z-score, hits read low; 220,000 tested, 0.47% active;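 active means plate z-score of nuclear minus cytoplasmic receptor signal below a set negative limit, without overly bright fluorescence or cell loss, cut at about -3.5 in these data, passing the limit was not always enough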;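 further: z-score of nuclear minus cytoplasmic ring GR-EGFP intensity difference per well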
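Buffer or medium: tet-free medium with charcoal-stripped serum / Also added: dexamethasone agonist, 1.0 µM final, for 30 min / Timing: induction 48 h, compound 1 h, agonist 30 min / Measured by: high-content fluorescence imaging after fixation / Read-out: nuclear-to-cytoplasmic GR-EGFP distribution per well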
S1P4 antagonist: human S1P4 receptor antagonism; inhibition, % at 4.98 µM; S1P4-expressing cells, antagonist mode, reporter read-out; O95977; 220,000 tested, 0.26% active; in the data active means inhibition above about 29%;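 further: 0% = wells stimulated with agonist and 100% = vehicle wells without agonist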
Target sequence (O95977 whole entry, looked up): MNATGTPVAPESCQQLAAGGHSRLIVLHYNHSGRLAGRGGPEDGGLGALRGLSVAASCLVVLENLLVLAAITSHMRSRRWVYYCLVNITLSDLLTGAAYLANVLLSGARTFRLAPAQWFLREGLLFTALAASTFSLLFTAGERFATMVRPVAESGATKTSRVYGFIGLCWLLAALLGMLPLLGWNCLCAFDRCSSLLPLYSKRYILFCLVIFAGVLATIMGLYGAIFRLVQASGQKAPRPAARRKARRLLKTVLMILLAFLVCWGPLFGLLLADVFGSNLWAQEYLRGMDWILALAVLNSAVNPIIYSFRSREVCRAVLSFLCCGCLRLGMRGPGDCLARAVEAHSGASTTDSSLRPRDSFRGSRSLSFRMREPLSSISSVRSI
Mdm2 ligase inh: blocks human Mdm2 ubiquitin ligase activity; Q00987; cell-based MDM2 ubiquitination luciferase reporter, 2 h; 0 = plate control, 100 = twice control, blank-subtracted; 210,000 tested, 0.11% active; signal enhancement, % at 5 µM; AID 1230;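 active means signal enhancement of 30% or more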;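 further: luminescence tracks abundance of the self-degrading MDM2-luciferase fusion protein; higher signal means inhibition of MDM2 E3 ligase activity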
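Assay system: mammalian cells stably expressing self-ubiquitinating, self-degrading MDM2 E3–luciferase fusion. Quantity: 2000 cells in each well. Medium: DMEM culture medium. Compound dosing: single-point 5 µM. Timing: cell settling 4 h, compound treatment 2 h, both 37 °C. Technique: luciferase luminescence. Read-out basis: percent signal gain over controls, blank-subtracted. Benchmarks: plate controls and plate blanks.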
Hsp70 activator: transcriptional activators of Hsp70 | HeLa Hsp70 promoter luciferase reporter, luminescence; scaled: vehicle 0, proteasome-inhibitor control 100% | activation, % at 10 µM | 200,000 tested, 0.04% active | AID 1203;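 active means activation above the mean across all tested compounds plus 3 SD, cutoff set per campaign, cut at about 5.5% in these data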;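 further: 100% = MG132 at 30 µM as the positive control and 0% = DMSO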
S1P4 ag: activates the human S1P4 receptor. O95977. activation, % at 4.98 µM. S1P4-expressing cell line, agonist reporter assay. AID 1509. 220,000 tested, 0.35% active; in the data active means activation above about 11%;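 further: 0% = DMSO vehicle and 100% = reference agonist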
S1P3 antagonist: blocks the human S1P3 receptor; CHO S1P3 NFAT-BLA reporter, FRET fluorescence, antagonist mode; 170,000 tested, 0.27% active; inhibition, % at 4.98 µM; Q99500;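 active means inhibition above the plate cutoff, the mean inhibition of test wells on that plate plus 3 SD, cut at about 28% in these data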;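 further: cells challenged with S1P at its EC80 of 0.8 µM; blue over green emission ratio from cleaved BLA substrate after 4 h stimulation; 0% = S1P-stimulated wells and 100% = unstimulated DMSO-only wells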
S1P4 ag conf: human S1P4 agonism, confirmation. shares compounds with S1P4 ag. S1P4 agonist cell-based reporter assay. activation, % at 4.98 µM. 740 tested, 7% active; in the data active means activation above about 12%;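 further: 0% = vehicle and 100% = full reference agonist response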
S1P1 agonist: activates human S1P1, counter-screen for S1P4 agonists; activation, % at 4.98 µM; shares compounds with S1P4 ag; 740 tested, 4% active; S1P1 agonist cell-based assay, activation; in the data active means activation above about 21%;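 further: 0% = vehicle wells and 100% = reference agonist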
* = called active by the depositor. The list is not random: actives were taken first. Their share in the collection is about 1.3%.

Screening CCOCCCNS(=O)(=O)c1ccc(NC(=O)CN2C(=O)c3ccccc3C2=O)cc1 returned Dynein cargo inh -0.58, S1P4 antagonist -21, Mdm2 ligase inh -4, Hsp70 activator 0, S1P4 ag 1 and S1P3 antagonist -10.
COc1ccc(OC)c(NC(=O)CSc2ncccc2C(=O)O)c1 was read as Dynein cargo inh -0.47, S1P4 antagonist -1, Mdm2 ligase inh -12, Hsp70 activator 0, S1P4 ag -2 and S1P3 antagonist 19.
Cc1[nH][nH]c(=O)c1C(c1ccc(-c2ccc(Cl)cc2Cl)o1)c1c(C)[nH][nH]c1=O was read as Dynein cargo inh -1.2, S1P4 antagonist 4, Mdm2 ligase inh -12, Hsp70 activator 1 and S1P4 ag 1.
COc1ccc(CC(=O)NNS(=O)(=O)c2ccccc2)cc1OC was read as Dynein cargo inh -0.1, S1P4 antagonist -13, Mdm2 ligase inh -6, Hsp70 activator 0, S1P4 ag 12*, S1P3 antagonist -7, S1P4 ag conf -3 and S1P1 agonist -2.
For CCN1CCN(c2cc(C)c3cc(NC(=O)c4cccs4)ccc3n2)CC1 the results were Dynein cargo inh -0.55, S1P4 antagonist 11, Mdm2 ligase inh -7, S1P4 ag 56*, S1P3 antagonist 0, S1P4 ag conf -3 and S1P1 agonist -8.
Cc1ccc(S(=O)(=O)CNC(=O)c2ccccc2)cc1 was read as Dynein cargo inh -0.78, S1P4 antagonist -2, Mdm2 ligase inh -10, Hsp70 activator -1, S1P4 ag 24*, S1P3 antagonist -9, S1P4 ag conf -2 and S1P1 agonist 1.
For COc1ccc(CCNC(=O)COC(=O)C23CC4CC(CC(Br)(C4)C2)C3)cc1 the results were Dynein cargo inh 1.8, S1P4 antagonist -24, Mdm2 ligase inh -7, Hsp70 activator 0, S1P4 ag 2 and S1P3 antagonist -14.
Screening Fc1ccc(-c2nnc3ccccn23)cc1 returned Dynein cargo inh -0.36, S1P4 antagonist 1, Mdm2 ligase inh 4, Hsp70 activator 0, S1P4 ag 29*, S1P3 antagonist -5, S1P4 ag conf -2 and S1P1 agonist 2.
CC(=O)Nc1sc(N/N=C/c2ccccc2)nc1-c1ccc(C)cc1 was read as Dynein cargo inh -0.89, S1P4 antagonist 23, Mdm2 ligase inh -4, S1P4 ag 0 and S1P3 antagonist 10.
`Cc1cc(C)cc(NC(=O)CSc2nnc(-c3ccc(S(=O)(=O)N4CCCC4)cc3)o2)c1` gave Dynein cargo inh -0.33, S1P4 antagonist -13, Mdm2 ligase inh -10, Hsp70 activator 0, S1P4 ag 11*, S1P3 antagonist -16, S1P4 ag conf -3 and S1P1 agonist -6.
`COc1ccc(F)cc1S(=O)(=O)n1nnc2ccccc21` gave Dynein cargo inh 1.6, S1P4 antagonist -5, Mdm2 ligase inh -24, Hsp70 activator 0, S1P4 ag 74*, S1P3 antagonist -23, S1P4 ag conf -1 and S1P1 agonist 1.
For Cc1ccccc1NC(=S)NC(=O)c1cncc(Br)c1 the results were Dynein cargo inh -1.2, S1P4 antagonist -11, Mdm2 ligase inh 3, Hsp70 activator 0, S1P4 ag 16*, S1P3 antagonist 9, S1P4 ag conf -1 and S1P1 agonist 7.
CCc1ccc2c(c1)C1(NN=C(c3ccc(C)cc3)S1)C(=O)N2 (stereo not given) was read as Dynein cargo inh -0.47, S1P4 antagonist 7, Mdm2 ligase inh 4, Hsp70 activator 0 and S1P4 ag 0.
CC(=O)Nc1ccc(S(=O)(=O)N2CCC(=O)Nc3ccccc32)cc1 was read as Dynein cargo inh -0.56, S1P4 antagonist -67, Mdm2 ligase inh -9, Hsp70 activator 0, S1P4 ag 16*, S1P3 antagonist 3, S1P4 ag conf -3 and S1P1 agonist -4.
`CC1OC23CCCCC2C(C#N)(C(=N)O3)C1(C#N)C#N` (stereo not given) gave Dynein cargo inh -1.5, S1P4 antagonist 11, Mdm2 ligase inh -6, Hsp70 activator 0, S1P4 ag 12*, S1P4 ag conf -1 and S1P1 agonist -1.
Nc1ccccc1SCC1CSc2nc3ccccc3c(=O)n21 (stereo not given) was read as Dynein cargo inh -0.0029, S1P4 antagonist -2, Mdm2 ligase inh -9, Hsp70 activator 0, S1P4 ag 14*, S1P3 antagonist -4, S1P4 ag conf -2 and S1P1 agonist -9.
For Cc1ccc(CNC(=O)C2CC(c3ccc([N+](=O)[O-])cc3)=NO2)cc1 (stereo not given) the results were Dynein cargo inh -0.47, S1P4 antagonist -7, Mdm2 ligase inh -8, Hsp70 activator 0, S1P4 ag 25*, S1P4 ag conf -1 and S1P1 agonist -7.
`O=C(Nc1ccc2c(c1)OCO2)N1CCOCC1` gave Dynein cargo inh 0.56, S1P4 antagonist -20, Mdm2 ligase inh -15, Hsp70 activator 0, S1P4 ag 1 and S1P3 antagonist -5.
Screening Cn1c(O)c(C=Nc2ccc(N3CCOCC3)cc2)c(=O)n(C)c1=S returned Dynein cargo inh 1.5, S1P4 antagonist 12, Mdm2 ligase inh -19, Hsp70 activator 0, S1P4 ag 30*, S1P3 antagonist -18, S1P4 ag conf -2 and S1P1 agonist -1.
`C=C(C)CCOC(=O)C(CC(=O)O)NCc1ccco1` (stereo not given) gave Dynein cargo inh 0.32, S1P4 antagonist 6, Mdm2 ligase inh 2, S1P4 ag 2 and S1P3 antagonist -10.
`CCOC(=O)Cc1nnc2c(Nc3ccccc3F)nc3nonc3n12` gave Dynein cargo inh 0.4, S1P4 antagonist -21, Mdm2 ligase inh -7, Hsp70 activator 0, S1P4 ag 38*, S1P3 antagonist 9, S1P4 ag conf -1 and S1P1 agonist 4.
O=C(CSc1nc2ccccc2c(=O)n1-c1ccc(F)c(Cl)c1)Nc1cccc(S(=O)(=O)N2CCOCC2)c1 was read as Dynein cargo inh -0.77, S1P4 antagonist 18, Mdm2 ligase inh -15, Hsp70 activator 0, S1P4 ag 30*, S1P3 antagonist 0, S1P4 ag conf -1 and S1P1 agonist 2.
`CN(C)c1oc(-c2ccco2)nc1C#N` gave Dynein cargo inh -0.26, S1P4 antagonist -6, Mdm2 ligase inh -4, Hsp70 activator 0, S1P4 ag 2 and S1P3 antagonist -3.
`C=CCC(CC(O)COCCC)C(=O)NNC(=S)Nc1ccccc1` (stereo not given) gave Dynein cargo inh 0.63, S1P4 antagonist 5, Mdm2 ligase inh -13, S1P4 ag 1 and S1P3 antagonist -4.
